pKi: −log10 of the molar value.
Assays:
[1] = target: T1, Procathepsin L (Homo sapiens, UniProt P07711); assay: Inhibition of human Cathepsin L by fluorescence assay based Cheng-Prusoff equation analysis
Outline: (§1)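 Fluorescence-based enzymatic assay against human cathepsin L, run as previously described. IC50 was measured, and Ki was then calculated from it with the Cheng-Prusoff equation.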

[2] = Lipophilicity, logD of the compound; assay type: physicochemical; settings: octanol/water
[3] = target: T1, Procathepsin L; assay: Inhibition of human Cathepsin L; outline: as §1

T1 sequence (P07711 whole entry): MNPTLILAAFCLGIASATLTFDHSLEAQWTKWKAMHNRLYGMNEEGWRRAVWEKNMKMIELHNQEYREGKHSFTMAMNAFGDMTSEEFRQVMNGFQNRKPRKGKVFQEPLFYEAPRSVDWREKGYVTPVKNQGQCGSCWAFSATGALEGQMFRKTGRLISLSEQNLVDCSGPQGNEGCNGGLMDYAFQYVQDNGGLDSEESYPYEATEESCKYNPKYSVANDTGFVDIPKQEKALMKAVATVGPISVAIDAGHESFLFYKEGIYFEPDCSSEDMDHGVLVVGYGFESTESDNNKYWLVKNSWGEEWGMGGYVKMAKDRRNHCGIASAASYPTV

With N#Cc1ncc(F)c(N(CCC2CCOCC2)Cc2ccc3c(c2)OCO3)n1 as the compound, how does the pKi [1] read?
The pKi was 5.55.

And the logD [2]?
Its logD is 3.46.

With COc1cccc(CCCN(Cc2ccc3c(c2)OCO3)c2nc(C#N)ncc2F)c1 as the compound, how does the pKi [1] read?
The pKi was 7.52.

With N#Cc1ncc(F)c(N(Cc2ccc3c(c2)OCO3)CC2CCCC2)n1 as the compound, how does the pKi [1] read?
Its pKi is 7.92.

With N#Cc1ncc(F)c(N(CCOc2ccc3ccccc3c2)Cc2ccc3c(c2)OCO3)n1 as the compound, how does the pKi [1] read?
The pKi was 6.91.

With N#Cc1ncc(F)c(N(CCc2ccccc2)Cc2ccc3c(c2)OCO3)n1 as the compound, how does the pKi [1] read?
The pKi was 6.66.

With Cc1cc(OCCN(Cc2ccc3c(c2)OCO3)c2nc(C#N)ncc2F)cc(C)c1Cl as the compound, how does the pKi [1] read?
The pKi was 5.84.

What about the logD [2] of the same compound?
Its logD is 2.32.

With N#Cc1ncc(F)c(N(Cc2ccc3c(c2)OCO3)c2ccc(OCC(F)(F)F)cc2)n1 as the compound, how does the pKi [1] read?
Its pKi is less than 5.29.

With N#Cc1ncc(F)c(N(Cc2ccc3c(c2)OCO3)CC2CC2)n1 as the compound, how does the pKi [1] read?
The pKi was 7.11.

What about the logD [2] of the same compound?
The logD was 3.02.

With CC1(N(Cc2ccc3c(c2)OCO3)c2nc(C#N)ncc2F)CC1 as the compound, how does the pKi [1] read?
Its pKi is less than 5.29.

What about the logD [2] of the same compound?
Its logD is 3.38.

With Cc1nc2n(c(=O)c1CCN(Cc1ccc3c(c1)OCO3)c1nc(C#N)ncc1F)CCCC2 as the compound, how does the pKi [1] read?
Its pKi is 5.76.

And the logD [2]?
The logD was 2.96.

With N#Cc1ncc(F)c(N(Cc2ccc3c(c2)OCO3)C2CCCCC2)n1 as the compound, how does the pKi [3] read?
Its pKi is 6.70.

With N#Cc1ncc(F)c(N(CCc2ccccn2)Cc2ccc3c(c2)OCO3)n1 as the compound, how does the pKi [1] read?
The pKi was 5.41.

And the logD [2]?
Its logD is 3.39.

Which results are given for Cc1nsc(N2CCC(N(Cc3ccc4c(c3)OCO4)c3nc(C#N)ncc3F)CC2)n1?
pKi [1]: 6.39; logD [2]: 3.49

What does the source list for N#Cc1ncc(F)c(N(Cc2ccc3c(c2)OCO3)c2ccccc2)n1?
pKi [1]: 5.74; logD [2]: 3.44

With N#Cc1ncc(F)c(N(CCc2ccc(F)cc2)Cc2ccc3c(c2)OCO3)n1 as the compound, how does the pKi [1] read?
The pKi was 6.55.

With N#Cc1ncc(F)c(N(Cc2ccc3c(c2)OCO3)[C@H]2CC[C@H](C(F)(F)F)CC2)n1 as the compound, how does the pKi [1] read?
The pKi was less than 5.29.

With CSc1cccc(N(Cc2ccc3c(c2)OCO3)c2nc(C#N)ncc2F)c1 as the compound, how does the pKi [1] read?
The pKi was 5.29.

With N#Cc1ncc(F)c(N(CCCc2noc(-c3ccccc3)n2)Cc2ccc3c(c2)OCO3)n1 as the compound, how does the pKi [1] read?
Its pKi is 7.04.

With CC(C)[C@H]1CC[C@@H](N(Cc2ccc3c(c2)OCO3)c2nc(C#N)ncc2F)CC1 as the compound, how does the pKi [1] read?
The pKi was 5.52.

And the logD [2]?
Its logD is 2.74.

With N#Cc1ncc(F)c(N(Cc2ccc3c(c2)OCO3)c2cccc(OCc3ccccc3)c2)n1 as the compound, how does the pKi [1] read?
Its pKi is less than 5.29.

With N#Cc1ncc(F)c(N(CCOc2ccc(Cl)cc2)Cc2ccc3c(c2)OCO3)n1 as the compound, how does the pKi [1] read?
Its pKi is 6.78.

What does the source list for N#Cc1ncc(F)c(N(Cc2ccc3c(c2)OCO3)c2ccc(F)cc2)n1?
pKi [1]: 6.02; logD [2]: 3.49

With N#Cc1ncc(F)c(N(Cc2ccc3c(c2)OCO3)c2ccc(OCC3CC3)cc2)n1 as the compound, how does the pKi [1] read?
The pKi was less than 5.29.

With N#Cc1ncc(F)c(N(Cc2ccccc2)Cc2ccc3c(c2)OCO3)n1 as the compound, how does the pKi [1] read?
Its pKi is less than 5.29.

With N#Cc1cccc(CCN(Cc2ccc3c(c2)OCO3)c2nc(C#N)ncc2F)c1 as the compound, how does the pKi [1] read?
Its pKi is 6.52.

What about the logD [2] of the same compound?
Its logD is 2.12.

With N#Cc1ncc(F)c(N(CCc2ccncc2)Cc2ccc3c(c2)OCO3)n1 as the compound, how does the pKi [1] read?
Its pKi is 6.30.

And the logD [2]?
Its logD is 3.15.

With CC(C)=CCN(Cc1ccc2c(c1)OCO2)c1nc(C#N)ncc1F as the compound, how does the pKi [1] read?
Its pKi is 6.00.

With N#Cc1ncc(F)c(N(CCOc2ccccc2)Cc2ccc3c(c2)OCO3)n1 as the compound, how does the pKi [1] read?
Its pKi is 7.11.

With CNCCc1cccc(N(Cc2ccc3c(c2)OCO3)c2nc(C#N)ncc2F)c1 as the compound, how does the pKi [1] read?
Its pKi is less than 5.29.

With N#Cc1ncc(F)c(N(Cc2ccc3c(c2)OCO3)c2ccc(Oc3cccnc3)cc2)n1 as the compound, how does the pKi [1] read?
The pKi was 5.99.

With N#Cc1ncc(F)c(N(Cc2ccc3c(c2)OCO3)C2CCSCC2)n1 as the compound, how does the pKi [1] read?
The pKi was 6.29.

And the logD [2]?
The logD was 3.61.

With N#Cc1ncc(F)c(N(CCc2ccsc2)Cc2ccc3c(c2)OCO3)n1 as the compound, how does the pKi [1] read?
The pKi was 6.17.

With N#Cc1ncc(F)c(N(CCCc2ccc(Cl)cc2)Cc2ccc3c(c2)OCO3)n1 as the compound, how does the pKi [1] read?
The pKi was 7.57.

With N#Cc1nc(N2CCOCC2)nc(N(Cc2ccc(Cl)cc2)C2CCCCC2)n1 as the compound, how does the pKi [3] read?
Its pKi is 7.89.

With N#Cc1ncc(F)c(N(CCc2cccc(Br)c2)Cc2ccc3c(c2)OCO3)n1 as the compound, how does the pKi [1] read?
The pKi was 6.45.

With N#Cc1ncc(F)c(N(Cc2ccc(Cl)cc2)Cc2ccc3c(c2)OCO3)n1 as the compound, how does the pKi [1] read?
Its pKi is less than 5.29.

What does the source list for N#Cc1ncc(F)c(N(CCC(F)(F)F)Cc2ccc3c(c2)OCO3)n1?
pKi [1]: 7.60; logD [2]: 3.16

With N#Cc1ncc(F)c(N(Cc2ccc3c(c2)OCO3)[C@H]2CC[C@@H](C(F)(F)F)CC2)n1 as the compound, how does the pKi [1] read?
The pKi was 5.46.

From ChEMBL document CHEMBL4007486, “Prospective Evaluation of Free Energy Calculations for the Prioritization of Cathepsin L Inhibitors” (J Med Chem, 2017)
